# DAGLB inh: diacylglycerol lipase beta (human) inhibition; Q8NCG7; HEK293T DAGLB membrane lysate, EnzChek fluorogenic substrate; inhibition, % at 5.17 µM; 340,000 compounds, 0.059% hits; in the data active = inhibition above about 34%;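 note: 0% = enzyme with vehicle and 100% = wells lacking enzyme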
# Target sequence (Q8NCG7 whole entry, looked up): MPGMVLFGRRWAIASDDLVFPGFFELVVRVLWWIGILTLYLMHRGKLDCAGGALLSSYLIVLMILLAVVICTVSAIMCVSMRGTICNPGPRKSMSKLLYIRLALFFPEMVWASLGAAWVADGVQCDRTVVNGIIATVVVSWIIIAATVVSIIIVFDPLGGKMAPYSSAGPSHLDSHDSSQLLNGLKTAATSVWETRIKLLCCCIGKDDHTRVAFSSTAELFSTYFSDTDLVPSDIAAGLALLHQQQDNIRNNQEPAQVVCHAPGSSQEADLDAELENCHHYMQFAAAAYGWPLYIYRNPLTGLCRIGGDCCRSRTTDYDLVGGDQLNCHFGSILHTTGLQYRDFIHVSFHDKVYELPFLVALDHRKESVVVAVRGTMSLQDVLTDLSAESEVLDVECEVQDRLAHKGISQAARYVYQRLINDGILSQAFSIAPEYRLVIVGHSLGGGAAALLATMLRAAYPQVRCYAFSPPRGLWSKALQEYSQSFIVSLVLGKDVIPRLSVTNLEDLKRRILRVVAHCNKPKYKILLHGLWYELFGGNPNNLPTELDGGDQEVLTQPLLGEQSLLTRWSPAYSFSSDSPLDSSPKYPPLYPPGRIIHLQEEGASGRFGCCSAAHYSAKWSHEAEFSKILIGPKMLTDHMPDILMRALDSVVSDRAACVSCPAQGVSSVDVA
# TAAR1 antagonist: human TAAR1 antagonism. Q96RJ0. CHO RD-HGA16 TAAR1, Fluo-8 calcium fluorescence, antagonist. inhibition, % at 3 µM. 360,000 compounds, 1.5% hits;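 active = inhibition above a per-plate cutoff, the mean inhibition of test compounds on that plate plus 3 SD, cut at about 49% in these data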;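 note: 0% = DMSO plus EC80 beta-PEA response and 100% = DMSO alone without agonist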
#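 Assay system: RD-HGA16 CHO cells with stable hTAAR1 and Gα16 / Reagent: EC80 β-phenethylamine stimulus / Doses: 3 µM, single point / Timing: dye loading 75 min at 37 °C, then 30 min room temperature / Measured by: Fluo-8 intracellular calcium dye fluorescence, real-time kinetic reads / Controls: vehicle wells and EC80 agonist wells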
# MPTP inh: inhibitors of mitochondrial permeability transition pore. inhibition, % at 10 µM. isolated mouse mitochondria, Ca2+ swelling absorbance, 30 min. 360,000 compounds, 1.4% hits;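 active = inhibition of 50% or more, scaled per plate between neutral and stimulator controls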;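 note: 0% = DMSO wells given calcium and 100% = 1 mM EGTA wells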
# TAAR1 ag: human TAAR1 agonism; activation, % at 3 µM; AID 624467; Q96RJ0; CHO RD-HGA16 TAAR1, Fluo-8 calcium fluorescence; vehicle wells 0%, saturating PEA agonist 100%; 360,000 compounds, 0.99% hits;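 active = activation above the mean activation of all test compounds in the run plus 3 SD, cut at about 38% in these data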
#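 System: CHO RD-HGA16 cells carrying human TAAR1 plus Gα16; Incubation: 17-24 h seeding, 75 min 37 °C dye, 30 min RT; Measured by: Fluo-8 fluorescence, 5 s baseline then 140 s kinetic read; Control set: DMSO and PEA EC100; Replication: single well for each compound.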
# GPR7 antag: antagonists of human GPR7 (neuropeptides B/W receptor 1); P48145; GPR7-expressing cells, fluorescence antagonist assay; inhibition, % at 4.4 µM; 290,000 compounds, 1.1% hits; in the data active = inhibition above about 16%, passing the limit was not always enough;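 note: cells stimulated with the agonist NPW; 0% = agonist with vehicle and 100% = vehicle without agonist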
# Rh123 counter: Rhodamine 123 counter-screen of mitochondrial pore hits; shares compounds with MPTP inh; isolated mitochondria, membrane potential, Rhodamine 123 fluorescence; inhibition, % at 10 µM; 5,000 compounds, 78% hits; AID 624504; in the data active = inhibition above about 22%;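 note: 0% = DMSO vehicle and 100% = positive control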
# MPTP abs DR: dose response confirmation of mitochondrial permeability transition pore inhibitors | shares compounds with MPTP inh | isolated mitochondria swelling, absorbance | IC50, µM | 780 compounds, 58% hits | AID 651561; in the data active = IC50 below about 20 µM
# MPTP counter DR: counter-screen for mitochondrial permeability transition pore inhibitors, dose response | shares compounds with MPTP inh | isolated mitochondria counterscreen, fluorescence read-out | IC50, µM | 780 compounds, 49% hits; in the data active = IC50 below about 80 µM
# Active calls of the source: *; i = inactive; . = no result shown; ! = a repeat was not active. In the library only some 4% were active in any assay of this set; here they are far more common.
SMILES,DAGLB inh,TAAR1 antagonist,MPTP inh,TAAR1 ag,GPR7 antag,Rh123 counter,others
O=C(COc1ccc([N+](=O)[O-])cc1)NNC(=O)Nc1ccc([N+](=O)[O-])cc1,0.7,3.8,67.3*,3.0,11.0,96.2*,
O=C(NC(NC(=S)Nc1c(Cl)cc(Cl)cc1Cl)C(Cl)(Cl)Cl)OCc1ccccc1 (stereo unspecified),-1.3,30.7,78.1*,8.2,-4.3,62.7*,
CCCCN1CNC(=S)N(CCc2ccccc2)C1,-5.6,-2.4,-1.7,3.7,-11.1,.,
CCC(C)(C)c1ccc(OCC(=O)Nc2ccncc2)cc1,-0.7,44.0,104.7*,11.4,10.4,81.1*,
Cc1ccc(C)c(NC(=O)c2cc3ccccn3n2)c1,-7.7,-6.5,52.8*,4.5,-3.0,5.1,MPTP abs DR=i;MPTP counter DR=>80
C=CCN(C(=O)c1cccc(S(=O)(=O)N2CCN(C)CC2)c1)c1nc(-c2ccccc2)cs1,-5.8,25.3,72.9*,9.9,10.1,5.9,MPTP abs DR=i;MPTP counter DR=76.1*
FC(F)(F)c1ccc(NC(=S)NC2CCCCC2)cc1,-8.7,18.6,98.6*,2.0,12.7,78.2*,
O=C(Nc1cccc(Cl)c1)Nc1ccc2c(c1)OCO2,1.2,10.8,99.5*,18.9,-11.1,84.6*,
CCn1c2ccccc2c2cc(NC(=O)CNCC3CCCO3)ccc21 (stereo unspecified),2.1,-6.5,61.0*,7.9,9.4,-11.9,MPTP abs DR=i;MPTP counter DR=>80
Cc1[nH]nc(Nc2ccc(Br)cc2)c1[N+](=O)[O-],-2.6,5.0,57.2*,2.6,-2.8,71.7*,
O=C(Nc1cccc(C(F)(F)F)c1)c1cc2c(=O)c3ccccc3oc2nc1C(F)(F)F,2.1,-3.0,74.7*,4.0,-6.3,53.4*,
CN1CCN(C(=O)Nc2cccc3ccccc23)CC1,-2.4,3.4,0.5,0.7,-16.0,.,
COc1ccc(-c2noc(CCC(=O)NCCCN3CCC(Cc4ccccc4)CC3)n2)cc1,5.0,-9.7,62.8*,17.8,28.9*,41.9*,
C/C(=N\OCc1nc2ccccc2c(=O)n1/N=C/c1cc(C)cc([N+](=O)[O-])c1O)c1ccccc1,0.9,27.1,-1.4,0.7,8.1,.,
O=C(Nc1ccc(Cl)cc1)Nc1nnc(SCc2ccc(Cl)cc2)s1,2.7,12.4,85.4*,1.7,-13.1,24.4*,
C=CC[n+]1c(-c2ccc(OC)c(OC)c2)csc1NNC(=O)Nc1ccccc1,0.1,29.2,63.5*,4.4,-22.1,31.1*,
COCc1c(C#N)c(NCc2cc(OC)c(OC)c(OC)c2)nc(C)c1[N+](=O)[O-],-7.4,-12.7,75.4*,8.8,-13.4,33.7*,
CCCCCCCCN1C(=O)[C@H](CC(=O)NCc2ccc(C)o2)C[C@@]2(C(=O)OC)CCCCC=C12,.,-17.4,-3.0,-1.8,.,.,
CN(C)CCN(C(=O)c1ccc2ccccc2c1)c1nc2ccc(Br)cc2s1,-2.3,-10.8,0.4,1.6,6.7,.,
CCC(C)NC(=O)C1=CCN(S(=O)(=O)c2ccc(C)cc2)CC1 (stereo unspecified),0.6,-8.6,0.3,1.8,-4.0,.,
O=C(CC1CCCC1)N[C@H](C(=O)N1CCC[C@H]1C(=O)NCc1ccccc1)c1ccccc1,.,6.0,.,0.3,.,.,
COc1ccc(N=Nc2ccc(O)c3ncccc23)cc1,25.5,46.5,2.1,10.0,-7.1,.,
COC(=O)c1c(C)oc2ccc(N(C(=O)c3ccncc3)S(=O)(=O)c3ccc(C)cc3C)cc12,-0.3,13.6,62.3*,1.5,-6.6,28.7*,
COc1cccc(C(=O)N[C@H](C(=O)N2CCC[C@H]2C(=O)NC2CCCC2)C2CCCCC2)c1,.,-23.1,.,-0.8,.,.,
O=C(Nc1ccc(F)cc1)c1cc(Cl)sc1Cl,0.1,-12.7,0.7,-2.7,2.0,.,
SMILES,DAGLB inh,TAAR1 antagonist,MPTP inh,TAAR1 ag,GPR7 antag,Rh123 counter,others
CC1(C)CC(=O)C(=Cc2cn(-c3ccccc3)nc2-c2ccccc2)C(=O)C1,2.9,-16.6,75.8*,-1.0,.,-3.2,MPTP abs DR=i;MPTP counter DR=5.67*
Cc1ccc(NC(=O)Nc2ccccc2)cc1[N+](=O)[O-],-4.6,3.3,77.2*,32.1,25.0*,100.7*,
Cc1ccc(CCNC(=O)CCCn2nc(C)c3c(C)n(-c4ccc(C)cc4)nc3c2=O)cc1,-1.6,-37.5,-0.8,-3.3,-14.9,.,
Cc1[nH]ccc2cc3nc4ccccc4c3cc12,-7.6,-8.0,2.4,1.2,.,.,
CC(C)c1ccc2c(c1)CC[C@H]1[C@](C)(CN)CCC[C@]21C,-0.7,-1.8,88.4*,38.1*!,.,-4.6,MPTP abs DR=>100;MPTP counter DR=>80
COc1cc(/C=C(\C#N)c2nc3ccccc3[nH]2)cc(Br)c1OCc1ccc(F)cc1,-3.5,44.8,20.2,9.4,0.4,.,
CCOC(=O)C1(CCOc2ccccc2)CCN(Cc2ccncc2)CC1,-0.6,11.2,-1.8,4.3,-5.4,.,
Fc1ccccc1Sc1ccccc1CNC1=NCCN1,1.5,9.8,1.3,-0.3,-1.6,.,
CCN1C(=O)[C@H]2[C@@H](c3ccc(C)cc3)N3C(=O)N(c4ccc(C(F)(F)F)cc4)C(=O)[C@@]3(CC(C)C)[C@H]2C1=O,-5.6,-11.3,93.6*,9.5,-8.5,97.8*,
O=c1[nH]c(=O)n(-c2ccc(F)cc2)c2c1C(C(F)(F)F)(C(F)(F)F)N=C(c1ccc(F)cc1)N2,7.7,35.8,99.7*,6.1,-5.8,84.8*,
COC(=O)[C@]12C[C@H](CC(=O)N3CCCCC3)C(=O)N(Cc3ccc4c(c3)OCO4)C1=C[C@H](COCc1ccccc1)O[C@@H]2C,.,-13.2,.,-0.5,.,.,
O=C(Cc1ccccc1)c1ccc(N2CCOCC2)cc1,1.9,-15.1,-0.1,2.5,.,.,
c1ccc(CC[C@@H]2CC[C@@H](CCc3ccccc3)N2)cc1,0.4,6.1,68.9*,10.1,.,-5.3,MPTP abs DR=10.2*;MPTP counter DR=>80
N#CCCN(C(=O)Nc1ccc(Cl)c(Cl)c1)c1ccccc1,-1.1,23.0,97.0*,10.8,1.2,92.9*,
Cc1ccc(/C=N/NC(=O)Cn2nnc(N)n2)cc1,-1.9,-19.5,1.6,3.4,-9.2,.,
CCOC(=O)c1c(NC(=O)c2ccncc2)sc(C)c1C,-8.2,-7.9,-0.3,-2.2,4.5,.,
